Reference: ChEMBL document CHEMBL1926518, “Synthesis of macrolones with central piperazine ring in the linker and its influence on antibacterial activity” (2011)
Converted amounts (≈) assume the structure as drawn.

Legend:
Type in all cases: functional
[1] = test system: Streptococcus pyogenes; experiment: Antibacterial activity against inducible macrolide, licosamide and streptogramin-resistant Streptococcus pyogenes Finland 11 by broth microdilution technique
In short: (§1)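 MICs were determined by CLSI broth microdilution, with double dilutions of compound. In the streptococcal medium, 5% horse serum replaced lysed blood. Streptococci were grown on Columbia agar with 5% sheep blood before testing. Results are given in µg/mL.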

[2] = test system: Streptococcus pyogenes; experiment: Antibacterial activity against constitutive macrolide, licosamide and streptogramin-resistant Streptococcus pyogenes 166 GR-Micro by broth microdilution technique; in short: as §1
[3] = test system: Streptococcus pneumoniae; experiment: Antibacterial activity against constitutive macrolide, licosamide and streptogramin-resistant Streptococcus pneumoniae 58 Spain by broth microdilution technique; in short: as §1
[4] = test system: Staphylococcus aureus; experiment: Antibacterial activity against inducible macrolide, licosamide and streptogramin-resistant Staphylococcus aureus 90256/97 by broth microdilution technique
In short: (§2)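 MICs were determined by CLSI broth microdilution, with double dilutions of compound. Staphylococci were grown on Mueller–Hinton agar before testing. Results are given in µg/mL.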

[5] = test system: Moraxella catarrhalis; experiment: Antibacterial activity against Moraxella catarrhalis ATCC 23246 by broth microdilution technique
In short: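 MIC by broth microdilution per CLSI guidelines with doubling dilutions of compounds. Before testing, organisms were grown on Columbia agar with 5% sheep blood. Values reported in µg/mL.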

[6] = test system: Haemophilus influenzae; experiment: Antibacterial activity against Haemophilus influenzae ATCC 49247 by broth microdilution technique
In short: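 MIC by broth microdilution per CLSI guidelines with doubling dilutions of compounds. Before testing, organisms were grown on Mueller-Hinton chocolate agar. Values reported in µg/mL.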

[7] = test system: Streptococcus pneumoniae; experiment: Antibacterial activity against efflux-mediated macrolide-resistant Streptococcus pneumoniae Ci137 by broth microdilution technique; in short: as §1
[8] = test system: Streptococcus pyogenes; experiment: Antibacterial activity against efflux-mediated macrolide-resistant Streptococcus pyogenes 3 Finland by broth microdilution technique; in short: as §1
[9] = test system: Streptococcus pyogenes; experiment: Antibacterial activity against erythromycin-sensitive Streptococcus pyogenes 3565 by broth microdilution technique
In short: (§3)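 Streptococcal MICs by CLSI broth microdilution with doubling dilutions, but with 5% horse serum in the medium in place of lysed blood. Before testing, strains were grown on Columbia agar with 5% sheep blood. Values reported in µg/mL.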

[10] = test system: Streptococcus pneumoniae; experiment: Antibacterial activity against inducible macrolide-resistant, constitutive licosamide and streptogramin-resistant Streptococcus pneumoniae 134 GR-Micro by broth microdilution technique; in short: as §1
[11] = test system: Staphylococcus aureus; experiment: Antibacterial activity against erythromycin-sensitive Staphylococcus aureus ATCC 13709 by broth microdilution technique
In short: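 MIC by broth microdilution per CLSI guidelines with doubling dilutions of compounds. Before testing, staphylococci were grown on Mueller–Hinton agar. Values reported in µg/mL.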

[12] = test system: Staphylococcus aureus; experiment: Antibacterial activity against efflux-mediated macrolide-resistant Staphylococcus aureus PK1 by broth microdilution technique; in short: as §2
[13] = test system: Streptococcus pneumoniae; experiment: Antibacterial activity against erythromycin-sensitive Streptococcus pneumoniae SP030 by broth microdilution technique; in short: as §3
[14] = test system: Staphylococcus aureus; experiment: Antibacterial activity against constitutive macrolide, licosamide and streptogramin-resistant Staphylococcus aureus PK2 by broth microdilution technique; in short: as §2

## CCOC(=O)c1cn(C2CC2)c2ccc(CCCN3CCN(CCC(=O)O[C@H]4[C@H](C)O[C@@H](O[C@H]5[C@H](C)[C@@H](O[C@@H]6O[C@H](C)C[C@H](N(C)C)[C@H]6O)[C@](C)(OC)C[C@@H](C)C(=O)[C@H](C)[C@@H](O)[C@](C)(O)[C@@H](CC)OC(=O)[C@@H]5C)C[C@@]4(C)OC)CC3)cc2c1=O
[1]
  MIC: 0.5 µg/mL (≈ 0.422 µM)
[2]
  MIC: 16 µg/mL (≈ 13.5 µM)
[3]
  MIC: 4 µg/mL (≈ 3.37 µM)
[4]
  MIC: > 64 µg/mL
[5]
  MIC: 4 µg/mL (≈ 3.37 µM)
[6]
  MIC: > 64 µg/mL
[7]
  MIC: ≤ 0.125 µg/mL
[8]
  MIC: ≤ 0.125 µg/mL
[9]
  MIC: ≤ 0.125 µg/mL
[10]
  MIC: 16 µg/mL (≈ 13.5 µM)
[11]
  MIC: 4 µg/mL (≈ 3.37 µM)
[12]
  MIC: > 64 µg/mL
[13]
  MIC: ≤ 0.125 µg/mL
[14]
  MIC: > 64 µg/mL

## CC[C@H]1OC(=O)[C@H](C)[C@@H](O[C@H]2C[C@@](C)(OC)[C@@H](O)[C@H](C)O2)[C@H](C)[C@@H](O[C@@H]2O[C@H](C)C[C@H](N(C)C)[C@H]2O)[C@](C)(OC)C[C@@H](C)C(=O)[C@H](C)[C@@H](O)[C@]1(C)O [CLARITHROMYCIN]
[1]
  MIC: 1 µg/mL (≈ 1.34 µM)
[2]
  MIC: > 64 µg/mL
[3]
  MIC: > 64 µg/mL
[4]
  MIC: > 64 µg/mL
[5]
  MIC: ≤ 0.125 µg/mL
[6]
  MIC: 8 µg/mL (≈ 10.7 µM)
[7]
  MIC: 4 µg/mL (≈ 5.35 µM)
[8]
  MIC: 4 µg/mL (≈ 5.35 µM)
[9]
  MIC: ≤ 0.125 µg/mL
[10]
  MIC: > 64 µg/mL
[11]
  MIC: 0.25 µg/mL (≈ 0.334 µM)
[12]
  MIC: 32 µg/mL (≈ 42.8 µM)
[13]
  MIC: ≤ 0.125 µg/mL
[14]
  MIC: > 64 µg/mL

## CCOC(=O)c1cn(C2CC2)c2ccc(C#CCN3CCN(CCC(=O)O[C@H]4[C@H](C)O[C@@H](O[C@H]5[C@H](C)[C@@H](O[C@@H]6O[C@H](C)C[C@H](N(C)C)[C@H]6O)[C@](C)(O)C[C@@H](C)CN(C)[C@H](C)[C@@H](OC)[C@](C)(O)[C@@H](CC)OC(=O)[C@@H]5C)C[C@@]4(C)OC)CC3)cc2c1=O
[1]
  MIC: ≤ 0.125 µg/mL
[2]
  MIC: 32 µg/mL (≈ 26.7 µM)
[3]
  MIC: 0.5 µg/mL (≈ 0.418 µM)
[4]
  MIC: > 64 µg/mL
[5]
  MIC: 4 µg/mL (≈ 3.34 µM)
[6]
  MIC: 16 µg/mL (≈ 13.4 µM)
[7]
  MIC: ≤ 0.125 µg/mL
[8]
  MIC: 0.5 µg/mL (≈ 0.418 µM)
[9]
  MIC: ≤ 0.125 µg/mL
[10]
  MIC: 0.25 µg/mL (≈ 0.209 µM)
[11]
  MIC: 4 µg/mL (≈ 3.34 µM)
[12]
  MIC: 64 µg/mL (≈ 53.5 µM)
[13]
  MIC: ≤ 0.125 µg/mL
[14]
  MIC: > 64 µg/mL

## CCOC(=O)c1cn(CC)c2ccc(/C=C/CN3CCNCC3)cc2c1=O
[1]
  MIC: > 64 µg/mL
[2]
  MIC: > 64 µg/mL
[3]
  MIC: > 64 µg/mL
[4]
  MIC: > 64 µg/mL
[5]
  MIC: > 64 µg/mL
[6]
  MIC: > 64 µg/mL
[7]
  MIC: > 64 µg/mL
[8]
  MIC: > 64 µg/mL
[9]
  MIC: > 64 µg/mL
[10]
  MIC: > 64 µg/mL
[11]
  MIC: > 64 µg/mL
[12]
  MIC: > 64 µg/mL
[13]
  MIC: 64 µg/mL (≈ 173 µM)
[14]
  MIC: > 64 µg/mL

## CCOC(=O)c1cn(C2CC2)c2ccc(C#CCN3CCN(CCC(=O)O[C@H]4[C@H](C)O[C@@H](O[C@H]5[C@H](C)[C@@H](O[C@@H]6O[C@H](C)C[C@H](N(C)C)[C@H]6O)[C@](C)(OC)C[C@@H](C)C(=O)[C@H](C)[C@@H](O)[C@](C)(O)[C@@H](CC)OC(=O)[C@@H]5C)C[C@@]4(C)OC)CC3)cc2c1=O
[1]
  MIC: 0.5 µg/mL (≈ 0.423 µM)
[2]
  MIC: 16 µg/mL (≈ 13.5 µM)
[3]
  MIC: 4 µg/mL (≈ 3.39 µM)
[4]
  MIC: > 64 µg/mL
[5]
  MIC: 4 µg/mL (≈ 3.39 µM)
[6]
  MIC: > 64 µg/mL
[7]
  MIC: ≤ 0.125 µg/mL
[8]
  MIC: ≤ 0.125 µg/mL
[9]
  MIC: ≤ 0.125 µg/mL
[10]
  MIC: 4 µg/mL (≈ 3.39 µM)
[11]
  MIC: 4 µg/mL (≈ 3.39 µM)
[12]
  MIC: > 64 µg/mL
[13]
  MIC: ≤ 0.125 µg/mL
[14]
  MIC: > 64 µg/mL

## CC[C@H]1OC(=O)[C@H](C)[C@@H](O[C@H]2C[C@@](C)(OC)[C@@H](OC(=O)CCN3CCN(CC#Cc4ccc5c(c4)c(=O)c(C(=O)O)cn5CC)CC3)[C@H](C)O2)[C@H](C)[C@@H](O[C@@H]2O[C@H](C)C[C@H](N(C)C)[C@H]2O)[C@](C)(O)C[C@@H](C)CN(C)[C@H](C)[C@@H](OC)[C@]1(C)O
[1]
  MIC: ≤ 0.125 µg/mL
[2]
  MIC: 16 µg/mL (≈ 13.8 µM)
[3]
  MIC: 4 µg/mL (≈ 3.46 µM)
[4]
  MIC: 8 µg/mL (≈ 6.92 µM)
[5]
  MIC: 0.5 µg/mL (≈ 0.432 µM)
[6]
  MIC: 1 µg/mL (≈ 0.865 µM)
[7]
  MIC: ≤ 0.125 µg/mL
[8]
  MIC: ≤ 0.125 µg/mL
[9]
  MIC: ≤ 0.125 µg/mL
[10]
  MIC: 8 µg/mL (≈ 6.92 µM)
[11]
  MIC: 0.25 µg/mL (≈ 0.216 µM)
[12]
  MIC: 0.5 µg/mL (≈ 0.432 µM)
[13]
  MIC: ≤ 0.125 µg/mL
[14]
  MIC: > 64 µg/mL

## CC[C@H]1OC(=O)[C@H](C)[C@@H](O[C@H]2C[C@@](C)(OC)[C@@H](OC(=O)CCN3CCN(CCCc4ccc5c(c4)c(=O)c(C(=O)O)cn5CC)CC3)[C@H](C)O2)[C@H](C)[C@@H](O[C@@H]2O[C@H](C)C[C@H](N(C)C)[C@H]2O)[C@](C)(O)C[C@@H](C)CN(C)[C@H](C)[C@@H](OC)[C@]1(C)O
[1]
  MIC: ≤ 0.125 µg/mL
[2]
  MIC: 32 µg/mL (≈ 27.6 µM)
[3]
  MIC: ≤ 0.125 µg/mL
[4]
  MIC: 4 µg/mL (≈ 3.45 µM)
[5]
  MIC: 0.5 µg/mL (≈ 0.431 µM)
[6]
  MIC: 1 µg/mL (≈ 0.862 µM)
[7]
  MIC: ≤ 0.125 µg/mL
[8]
  MIC: ≤ 0.125 µg/mL
[9]
  MIC: ≤ 0.125 µg/mL
[10]
  MIC: 16 µg/mL (≈ 13.8 µM)
[11]
  MIC: ≤ 0.125 µg/mL
[12]
  MIC: 0.25 µg/mL (≈ 0.215 µM)
[13]
  MIC: ≤ 0.125 µg/mL
[14]
  MIC: > 64 µg/mL

## CCOC(=O)c1cn(CC)c2ccc(C#CCN3CCN(CCC(=O)O[C@H]4[C@H](C)O[C@@H](O[C@H]5[C@H](C)[C@@H](O[C@@H]6O[C@H](C)C[C@H](N(C)C)[C@H]6O)[C@](C)(O)C[C@@H](C)CN(C)[C@H](C)[C@@H](O)[C@](C)(O)[C@@H](CC)OC(=O)[C@@H]5C)C[C@@]4(C)OC)CC3)cc2c1=O
[1]
  MIC: ≤ 0.125 µg/mL
[2]
  MIC: 32 µg/mL (≈ 27.3 µM)
[3]
  MIC: ≤ 0.125 µg/mL
[4]
  MIC: > 64 µg/mL
[5]
  MIC: 1 µg/mL (≈ 0.854 µM)
[6]
  MIC: 4 µg/mL (≈ 3.42 µM)
[7]
  MIC: ≤ 0.125 µg/mL
[8]
  MIC: ≤ 0.125 µg/mL
[9]
  MIC: ≤ 0.125 µg/mL
[10]
  MIC: ≤ 0.125 µg/mL
[11]
  MIC: 1 µg/mL (≈ 0.854 µM)
[12]
  MIC: 16 µg/mL (≈ 13.7 µM)
[13]
  MIC: ≤ 0.125 µg/mL
[14]
  MIC: > 64 µg/mL
